m-calpain inh: calpain II (pig) inhibition; purified calpain II, fluorogenic peptide substrate, 30 min; inhibition, % at 16 µM; 0.37% of 220,000 active;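 active = inhibition above about 50%, limit read from the data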
Hsp70 activator: switches on Hsp70 transcription; HeLa Hsp70 promoter luciferase reporter, luminescence; scaled: vehicle 0, proteasome-inhibitor control 100%; activation, % at 10 µM; 0.04% of 200,000 active;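 active = activation above the mean across all tested compounds plus 3 SD, cutoff set per campaign, cut at about 5.5% in these data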;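 note: 100% = MG132 at 30 µM as the positive control and 0% = DMSO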
Wee1 degr inh: inhibitors of human Wee1 degradation. HeLa Luc-Wee1K328M stability, luciferase luminescence; 100% = proteasome inhibitor MG132 effect. reporter increase, % at 5 µM. 1.2% of 220,000 active;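 active = activation above the mean of all tested compounds plus 3 SD, set per screening run, cut at about 8.8% in these data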;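 note: cells exposed to compound for 20 h before luminescence read; 0% = DMSO alone and 100% = MG132 at 30 µM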
Target sequence (P30291 whole entry K328M): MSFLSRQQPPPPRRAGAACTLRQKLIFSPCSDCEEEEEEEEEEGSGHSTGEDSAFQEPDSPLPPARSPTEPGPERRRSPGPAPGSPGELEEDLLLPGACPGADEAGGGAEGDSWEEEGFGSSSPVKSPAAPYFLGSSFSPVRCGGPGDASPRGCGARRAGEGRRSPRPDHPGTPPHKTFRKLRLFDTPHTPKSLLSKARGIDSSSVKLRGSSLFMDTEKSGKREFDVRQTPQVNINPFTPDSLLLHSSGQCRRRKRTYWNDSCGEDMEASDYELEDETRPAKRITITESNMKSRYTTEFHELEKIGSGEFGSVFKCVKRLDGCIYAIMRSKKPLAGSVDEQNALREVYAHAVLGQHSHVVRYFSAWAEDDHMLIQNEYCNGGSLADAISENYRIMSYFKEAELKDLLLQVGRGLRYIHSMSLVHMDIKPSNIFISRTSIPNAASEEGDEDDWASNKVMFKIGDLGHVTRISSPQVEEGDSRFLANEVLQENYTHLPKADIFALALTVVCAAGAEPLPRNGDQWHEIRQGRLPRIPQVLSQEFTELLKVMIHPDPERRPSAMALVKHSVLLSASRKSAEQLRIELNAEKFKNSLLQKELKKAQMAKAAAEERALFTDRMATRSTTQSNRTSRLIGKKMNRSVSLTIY
Pf gamet viab: P. falciparum stage V gametocyte viability inhibition; P. falciparum stage V gametocytes, ATP luminescence, 24 h; inhibition, % at 10.9 µM; 0.065% of 150,000 active; AID 743093;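 active = inhibition above the mean plus 3 SD of compounds within the control limits, set per campaign, cut at about 38% in these data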;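 note: 0% = DMSO wells and 100% = medium only without gametocytes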
MDM2 E3 inh: blocks human Mdm2 ubiquitin ligase activity; Q00987; cell-based MDM2 ubiquitination luciferase reporter, 2 h; 0 = plate control, 100 = twice control, blank-subtracted; signal enhancement, % at 5 µM; 0.11% of 210,000 active; AID 1230;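 active = signal enhancement of 30% or more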;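 note: luminescence tracks abundance of the self-degrading MDM2-luciferase fusion protein; higher signal means inhibition of MDM2 E3 ligase activity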
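Assay system: stable mammalian line carrying autodegrading MDM2–luciferase fusion reporter; amount: 2000 cells seeded into each well; buffer or medium: DMEM; benchmarks: plate control and blank wells; signal: luciferase luminescence; timing: 2 h compound exposure at 37 °C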
An asterisk follows results filed as active; . = no result given. In the library only some 1.5% were active in any assay of this set; here they are far more common.

SMILES | m-calpain inh | Hsp70 activator | Wee1 degr inh | Pf gamet viab | MDM2 E3 inh
COc1ccc(N2CCN(C(c3cccs3)C(C)NS(C)(=O)=O)CC2)cc1 (stereo not given) | 51* | 0 | 4 | -14 | -13
O=C(/C=C/Nc1ccc(F)cc1)c1ccc(Br)cc1 | -50 | 0 | 9.4* | 17 | .
c1ccc(CNc2ncnc3c2oc2ccccc23)nc1 | -13 | 0 | 10* | 23 | -13
CC(C)c1ccc(OCc2cccc(C(=O)N/N=C/c3cccnc3)c2)cc1 | -17 | 0 | 1 | 15 | 34*
Cc1ccc(C)c(Nc2cc(C)nc3ccccc23)c1 | . | . | . | -22 | .
Cc1ccccc1C(C(=O)NC1CCCCC1)N(C(=O)CNC(=O)c1ccco1)c1cccnc1 (stereo not given) | 23 | 0 | 0 | 0 | -3
CC(C)CNS(=O)(=O)c1ccc(OCC(=O)Nc2ccc(F)cc2F)cc1 | -12 | 0 | 9.0* | -9 | 1
CCOc1ccc(/C=N/NC(=O)CN2CCCCC2)cc1OCC | . | . | . | 10 | .
O=C(Cc1cccs1)Nc1ccc(F)cc1 | . | . | . | 9 | .
COc1ccc(OC)c(NC(=O)C2=C(C)NC(=O)NC2c2cccs2)c1 (stereo not given) | -7 | 0 | 0 | -6 | -10
Cc1nc2ccccc2nc1OCc1ccc([N+](=O)[O-])cc1 | -19 | 0 | 10* | -14 | -19
CC[N+]1=C(C)C(C)(C)c2cc(C)ccc21 | -20 | 0 | -2 | 14 | -12
NC(=O)CC(NC(=O)Cc1ccc(Br)cc1)c1ccc(N2CCC(N3CCCCC3)CC2)c([N+](=O)[O-])c1 (stereo not given) | . | . | . | -17 | .
O=C(Nc1ccc(Cl)c(Cl)c1)OCCNC(=O)c1cccc(Cl)c1 | 65* | 0 | 6 | -46 | -15
CCCCC[C@H]1CN(Cc2ccccc2)C(=O)[C@@H]1CC(=O)NCc1ccccc1 | . | . | . | 8 | .
COc1ccc(N2CCN(c3oc(COc4ccc(Cl)cc4Cl)nc3C#N)CC2)cc1 | 51* | 0 | -1 | . | -25
CCCOC(=O)Nc1cc(OC)ccc1[N+](=O)[O-] | 63* | 0 | 7 | . | -16
O=C1NC(=O)/C(=C\c2ccc(N3CCOCC3)o2)N1 | -15 | 0 | 3 | 2 | -22
COc1ccc(NC(=O)Nc2cccc3c2O[C@H](CN(C)C(=O)Nc2ccc4c(c2)OCO4)[C@@H](C)CN([C@H](C)CO)C3=O)cc1 | . | . | . | 5 | .
Nc1c(C(=O)N/N=C/c2cccnc2)cnn1-c1ccccc1 | 24 | 0 | 9.6* | -9 | -17
O=C(O)c1ccc(-c2nc(-c3ccccc3)cs2)cc1 | -91 | 1 | 9.6* | 9 | -12
COc1ccccc1N(CC(=O)NC1CCCCC1)S(=O)(=O)c1cccs1 | -17 | . | 9.9* | -19 | .
CC(C)CCN1CCN(Cc2cccn2-c2cccnc2)CC1CCO (stereo not given) | 30 | 0 | -3 | 15 | -4
CC(C)Cn1c(N)c(C(=O)COC(=O)c2ccccc2Cl)c(=O)n(C)c1=O | 43 | 0 | -1 | 14 | -10
CN1C2CCC1CC(NC(=O)CSc1ccc(C(C)(C)C)cc1)C2 (stereo not given) | 11 | . | 9.6* | 8 | -8
SMILES | m-calpain inh | Hsp70 activator | Wee1 degr inh | Pf gamet viab | MDM2 E3 inh
COc1cccc(NC(=O)C(=S)NC2CCCCC2)c1 | 16 | 0 | 9.7* | 10 | -25
C=CCc1c(N(CC)CC)nc(C)[nH]c1=O | 13 | . | 9.3* | -8 | -10
O=C(Nc1cccc([N+](=O)[O-])c1)c1cccc(C(=O)Nc2cccc([N+](=O)[O-])c2)c1 | 56* | . | 1 | . | -17
CC(=O)c1c(C(C)=O)c(C)n(C(c2ccccc2)c2ccccc2)c1C | 51* | 0 | -3 | 2 | -2
CC(=O)c1cc(C(=O)N2CCc3c([nH]c4ccccc34)C2CC(C)C)[nH]n1 (stereo not given) | -43 | 0 | 0 | . | 0
Cc1c(C=Nc2ccc(S(=O)(=O)N(C)C)cc2)c(O)[nH]c(=O)c1C#N | . | . | . | 4 | .
CC(C)Cn1c(N)c(C(=O)COC(=O)c2c(F)cccc2F)c(=O)n(C)c1=O | 17 | 0 | 7 | -25 | -11
CNC(=O)c1c(Br)cnn1-c1ccc(C)cc1 | -6 | 0 | 9.2* | -6 | -23
Cc1ccccc1C(N)c1ccncc1 (stereo not given) | . | . | . | 9 | .
CCN1CCN(c2oc(COc3ccc(Cl)cc3)nc2C#N)CC1 | 7 | . | 9.1* | -3 | -6
